Results reported in ChEMBL document CHEMBL2034972, “Synthesis, biological evaluation, and structure-activity relationships of N-benzoyl-2-hydroxybenzamides as agents active against P. falciparum (K1 strain), Trypanosomes, and Leishmania” (J Med Chem, 2012).
In brackets after ≈: the same amount, converted by molar mass.

What was measured:
[1] = test system: Trypanosoma brucei rhodesiense; experiment: Antitrypanosomal activity against trypomastigotes of Trypanosoma brucei rhodesiense […] after 72 hrs by alamar blue assay; type: functional, organism-based; conditions: STIB 900, L6, 72 h
Procedure, shortened: (§1)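 In vitro screens of parasites and host cells: T. b. rhodesiense STIB900 trypomastigotes, T. cruzi Tulahuen C4 intracellular amastigotes, L. donovani MHOM-ET-67/L82 axenic amastigotes, P. falciparum K1 erythrocytic stage, and L6 rat skeletal myoblasts […] for toxicity. […] Values are means of two independent determinations.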

[2] = test system: Trypanosoma cruzi; experiment: Antitrypanosomal activity against intracellular amastigote stage of Trypanosoma cruzi Tulahuen C2C4 infected in rat L6 cells after 96 hrs by spectrophotometric analysis; type: functional, organism-based; conditions: Tulahuen C2C4, L6, 96 h
Procedure, shortened: (§2)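 In vitro screens of parasites and host cells: T. b. rhodesiense STIB900 trypomastigotes, T. cruzi Tulahuen C4 intracellular amastigotes, L. donovani MHOM-ET-67/L82 axenic amastigotes, P. falciparum K1 erythrocytic stage, and L6 rat skeletal myoblasts […] for toxicity. Values are means of two independent determinations.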

[3] = test system: Leishmania donovani; experiment: Antileishmanial activity against axenic amastigote stage of Leishmania donovani […] after 72 hrs by alamar blue assay; type: functional, organism-based; conditions: MHOM/ET/67/L82, L6, 72 h; procedure, shortened: as §2
[4] = test system: Plasmodium falciparum; experiment: Antimalarial activity against chloroquine and pyrimethamine-resistant Plasmodium falciparum […] assessed as [3H]-hypoxanthine incorporation after 48 hrs by liquid scintillation counting; type: functional, organism-based; procedure, shortened: as §1
[5] = test system: L6; experiment: Cytotoxicity against rat L6 cells after 72 hrs by alamar blue assay; type: cell-based; conditions: L6, 72 h; procedure, shortened: as §1
[6] = Selectivity index, ratio of IC50 for rat L6 cells to IC50 for trypomastigotes of Trypanosoma brucei rhodesiense STIB 900; type: toxicity, cell-based; conditions: read-out: Ratio IC50
Procedure, shortened: (§3)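 Selectivity index is calculated as the L6 myoblast IC50 divided by the IC50 against the respective parasite. Both IC50s are in µg/mL and are means of two independent determinations.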

[7] = Selectivity index, ratio of IC50 for rat L6 cells to IC50 for intracellular amastigote stage of Trypanosoma cruzi Tulahuen C2C4; type: toxicity, cell-based; conditions: read-out: Ratio IC50; procedure, shortened: as §3
[8] = Selectivity index, ratio of IC50 for rat L6 cells to IC50 for axenic amastigote stage of Leishmania donovani MHOM/ET/67/L82; type: toxicity, cell-based; conditions: read-out: Ratio IC50; procedure, shortened: as §3
[9] = Selectivity index, ratio of IC50 for rat L6 cells to IC50 for chloroquine and pyrimethamine-resistant Plasmodium falciparum K1; type: toxicity, cell-based; conditions: read-out: Ratio IC50; procedure, shortened: as §3

SMILES | IC50 [1] | IC50 [2] | IC50 [3] | IC50 [4] | IC50 [5] | selectivity ratio [6] | selectivity ratio [7] | selectivity ratio [8] | selectivity ratio [9]
CCc1ccc(C(=O)Nc2n[nH]c3ccccc23)cc1 | 8.2 µg/mL (≈ 30.9 µM) | 8.9 µg/mL (≈ 33.5 µM) | 3 µg/mL (≈ 11.3 µM) | 8.5 µg/mL (≈ 32 µM) | 8.2 µg/mL (≈ 30.9 µM) | – | – | – | –
CCc1ccc(NC(=O)CC(=O)Nc2ccccc2O)cc1 | 35 µg/mL (≈ 117 µM) | 20 µg/mL (≈ 67 µM) | 13 µg/mL (≈ 43.6 µM) | 12 µg/mL (≈ 40.2 µM) | 16 µg/mL (≈ 53.6 µM) | 0.44 | 0.76 | 1.2 | 1.3
CCOc1ccc(C(=O)NC(=O)c2ccccc2O)cc1 | 60 µg/mL (≈ 210 µM) | 4.1 µg/mL (≈ 14.4 µM) | 0.45 µg/mL (≈ 1.58 µM) | 1 µg/mL (≈ 3.51 µM) | 17 µg/mL (≈ 59.6 µM) | 0.28 | 4.1 | 37 | 17
O=C(NC(=O)c1ccccc1O)c1ccccc1O | 62 µg/mL (≈ 241 µM) | 14 µg/mL (≈ 54.4 µM) | 1.9 µg/mL (≈ 7.39 µM) | 1.1 µg/mL (≈ 4.28 µM) | 39 µg/mL (≈ 152 µM) | 0.63 | 2.8 | 21 | 36
CCN(CC)c1ccc(C(=O)NC(=O)c2ccccc2O)cc1 | > 50 µg/mL | 2.8 µg/mL (≈ 8.96 µM) | 0.91 µg/mL (≈ 2.91 µM) | 0.005 µg/mL (≈ 0.016 µM) | 8.2 µg/mL (≈ 26.3 µM) | – | – | – | –
CCc1ccc(C(=O)n2c(=O)oc3ccccc3c2=O)cc1 | 83 µg/mL (≈ 281 µM) | 8.8 µg/mL (≈ 29.8 µM) | 1.9 µg/mL (≈ 6.43 µM) | 6.9 µg/mL (≈ 23.4 µM) | 26 µg/mL (≈ 88 µM) | 0.31 | 3 | 13 | 3.7
CCc1ccc(NC(=O)Nc2ccccc2O)cc1 | 18 µg/mL (≈ 70.2 µM) | 7 µg/mL (≈ 27.3 µM) | 3.7 µg/mL (≈ 14.4 µM) | 2.1 µg/mL (≈ 8.19 µM) | 9.6 µg/mL (≈ 37.5 µM) | 0.54 | 1.4 | 2.6 | 4.6
CC(C)c1ccc(C(=O)NC(=O)c2ccccc2O)cc1 | 65 µg/mL (≈ 229 µM) | 2 µg/mL (≈ 7.06 µM) | 1.3 µg/mL (≈ 4.59 µM) | 1.5 µg/mL (≈ 5.29 µM) | 19 µg/mL (≈ 67.1 µM) | 0.29 | 9.5 | 14 | 12
CCc1ccc(C(=O)Nc2cn(C(C)=O)c3ccccc23)cc1 | > 50 µg/mL | 28 µg/mL (≈ 91.4 µM) | > 50 µg/mL | 23 µg/mL (≈ 75.1 µM) | 23 µg/mL (≈ 75.1 µM) | < 0.46 | < 0.81 | < 0.46 | 1
O=C(NC(=O)c1ccccc1O)c1ccc(-c2ccccc2)cc1 | 87 µg/mL (≈ 274 µM) | 7.7 µg/mL (≈ 24.3 µM) | 7.4 µg/mL (≈ 23.3 µM) | 3.9 µg/mL (≈ 12.3 µM) | > 100 µg/mL | > 1.2 | > 13 | > 14 | > 26
O=C(NC(=O)c1ccccc1O)c1ccc(C(F)(F)F)cc1 | 70 µg/mL (≈ 226 µM) | 50 µg/mL (≈ 162 µM) | 0.57 µg/mL (≈ 1.84 µM) | 3.8 µg/mL (≈ 12.3 µM) | 13 µg/mL (≈ 42 µM) | – | – | – | –
CCc1ccc(C(=O)NC(=S)c2ccccc2O)cc1 | 61 µg/mL (≈ 214 µM) | 10 µg/mL (≈ 35 µM) | 5.3 µg/mL (≈ 18.6 µM) | 4.2 µg/mL (≈ 14.7 µM) | 17 µg/mL (≈ 59.6 µM) | 0.28 | 1.7 | 3.3 | 4.1
Cc1occc1C(=O)NC(=O)c1ccccc1O | 48 µg/mL (≈ 196 µM) | 36 µg/mL (≈ 147 µM) | 2 µg/mL (≈ 8.16 µM) | 4.7 µg/mL (≈ 19.2 µM) | 16 µg/mL (≈ 65.2 µM) | 0.33 | 0.44 | 7.8 | 3.4
O=C(NC(=O)c1ccccc1O)c1ccc(F)cc1 | 64 µg/mL (≈ 247 µM) | 51 µg/mL (≈ 197 µM) | 1.6 µg/mL (≈ 6.17 µM) | 1.5 µg/mL (≈ 5.79 µM) | 38 µg/mL (≈ 147 µM) | 0.6 | 0.75 | 23 | 25
COc1cc(C(=O)NC(=O)c2ccccc2O)cc(OC)c1OC | 79 µg/mL (≈ 238 µM) | 40 µg/mL (≈ 121 µM) | 3.2 µg/mL (≈ 9.66 µM) | 0.78 µg/mL (≈ 2.35 µM) | 21 µg/mL (≈ 63.4 µM) | 0.26 | 0.51 | 6.5 | 26
O=C(NC(=O)c1ccccc1O)c1ccc2ccccc2c1 | 26 µg/mL (≈ 89.3 µM) | 8.5 µg/mL (≈ 29.2 µM) | 1 µg/mL (≈ 3.43 µM) | 0.22 µg/mL (≈ 0.755 µM) | 21 µg/mL (≈ 72.1 µM) | 0.78 | 2.4 | 20 | 94
CCc1ccc(C(=O)NNC(=O)c2ccccc2O)cc1 | 17 µg/mL (≈ 59.8 µM) | 2.2 µg/mL (≈ 7.74 µM) | 6.2 µg/mL (≈ 21.8 µM) | 27 µg/mL (≈ 95 µM) | 4.8 µg/mL (≈ 16.9 µM) | 0.28 | 2.2 | 0.77 | 0.18

SMILES | IC50 [1] | IC50 [2] | IC50 [3] | IC50 [4] | IC50 [5] | selectivity ratio [6] | selectivity ratio [7] | selectivity ratio [8] | selectivity ratio [9]
CS(=O)(=O)c1ccc(C(=O)NC(=O)c2ccccc2O)cc1 | > 100 µg/mL | 51 µg/mL (≈ 160 µM) | > 100 µg/mL | 38 µg/mL (≈ 119 µM) | > 100 µg/mL | – | > 2 | – | > 2.7
COc1ccc(C(=O)NC(=O)c2ccccc2O)cc1 | 50 µg/mL (≈ 184 µM) | 31 µg/mL (≈ 114 µM) | 1.7 µg/mL (≈ 6.27 µM) | 1.6 µg/mL (≈ 5.9 µM) | 39 µg/mL (≈ 144 µM) | 0.78 | 1.3 | 23 | 24
CCc1ccc(NC(=O)NC(=O)c2ccccc2O)cc1 | 36 µg/mL (≈ 127 µM) | 74 µg/mL (≈ 260 µM) | 100 µg/mL (≈ 352 µM) | 26 µg/mL (≈ 91.4 µM) | 70 µg/mL (≈ 246 µM) | 2 | 0.95 | 0.7 | 2.8
COC(=O)c1ccc(C(=O)NC(=O)c2ccccc2O)cc1 | > 50 µg/mL | 20 µg/mL (≈ 66.8 µM) | > 50 µg/mL | 2.9 µg/mL (≈ 9.69 µM) | 42 µg/mL (≈ 140 µM) | < 0.83 | 2.1 | < 0.83 | 14
N#Cc1ccc(C(=O)NC(=O)c2ccccc2O)cc1 | > 100 µg/mL | 100 µg/mL (≈ 376 µM) | 12 µg/mL (≈ 45.1 µM) | 14 µg/mL (≈ 52.6 µM) | 55 µg/mL (≈ 207 µM) | < 0.55 | 0.55 | 4.7 | 3.9
O=C(NC(=O)c1ccccc1O)c1ccc([N+](=O)[O-])cc1 | > 100 µg/mL | 56 µg/mL (≈ 196 µM) | 11 µg/mL (≈ 38.4 µM) | 22 µg/mL (≈ 76.9 µM) | 53 µg/mL (≈ 185 µM) | < 0.53 | 0.94 | 4.9 | 2.4
O=C(NC(=O)C1CCCCC1)c1ccccc1O | > 100 µg/mL | 16 µg/mL (≈ 64.7 µM) | 6 µg/mL (≈ 24.3 µM) | 13 µg/mL (≈ 52.6 µM) | 55 µg/mL (≈ 222 µM) | < 0.55 | 3.4 | 9.2 | 4.4
Nc1ccc(C(=O)NC(=O)c2ccccc2O)cc1 | 46 µg/mL (≈ 180 µM) | 40 µg/mL (≈ 156 µM) | 7.8 µg/mL (≈ 30.4 µM) | 3.9 µg/mL (≈ 15.2 µM) | 39 µg/mL (≈ 152 µM) | 0.84 | 0.98 | 5 | 10
O=C(NC(=O)c1ccccc1O)c1cccc(CCl)c1 | 20 µg/mL (≈ 69 µM) | 17 µg/mL (≈ 58.7 µM) | 0.16 µg/mL (≈ 0.552 µM) | 4.4 µg/mL (≈ 15.2 µM) | 1.8 µg/mL (≈ 6.21 µM) | 0.087 | 0.1 | 11 | 0.4
O=C(NC(=O)c1ccccc1O)c1ccc(OC(F)(F)F)cc1 | 65 µg/mL (≈ 200 µM) | 72 µg/mL (≈ 221 µM) | 5.3 µg/mL (≈ 16.3 µM) | 22 µg/mL (≈ 67.6 µM) | 84 µg/mL (≈ 258 µM) | – | – | – | –
CN(C)c1ccc(C(=O)NC(=O)c2ccccc2O)cc1 | 81 µg/mL (≈ 285 µM) | 37 µg/mL (≈ 130 µM) | 18 µg/mL (≈ 63.3 µM) | 0.49 µg/mL (≈ 1.72 µM) | 54 µg/mL (≈ 190 µM) | 0.66 | 1.4 | 3 | 110
O=C(NC(=O)c1ccccc1O)c1ccc(N2CCOCC2)cc1 | > 50 µg/mL | > 50 µg/mL | 16 µg/mL (≈ 49 µM) | 0.18 µg/mL (≈ 0.552 µM) | > 50 µg/mL | – | – | > 3.1 | > 272
CCc1ccc(-c2noc(-c3ccccc3O)n2)cc1 | 61 µg/mL (≈ 229 µM) | 39 µg/mL (≈ 146 µM) | – | 27 µg/mL (≈ 101 µM) | > 100 µg/mL | > 1.6 | > 2.6 | > 1 | > 3.7
COC(=O)CCC(=O)Nc1ccc(C(=O)NC(=O)c2ccccc2O)cc1 | > 50 µg/mL | > 50 µg/mL | 22 µg/mL (≈ 59.4 µM) | 21 µg/mL (≈ 56.7 µM) | > 50 µg/mL | – | – | > 2.3 | > 2.4
O=C(CCCCCCC(=O)Nc1ccc(C(=O)NC(=O)c2ccccc2O)cc1)NO | 65 µg/mL (≈ 152 µM) | 49 µg/mL (≈ 115 µM) | > 100 µg/mL | 3.5 µg/mL (≈ 8.19 µM) | > 100 µg/mL | > 1.5 | > 2.1 | – | > 29
Nc1nc(N)nc(Nc2ccc([As]3SCC(CO)S3)cc2)n1 (stereo not given) [MELARSOPROL] | 0.005 µg/mL | – | – | – | – | – | – | – | –
